Source: PubChem
Exocytosis inh: lytic granule exocytosis inhibition | TALL-104 LAMP-1 surface exposure, flow cytometry; cells stimulated with thapsigargin and PMA | inhibition, % at 10 µM | hit rate 0.66% among 360,000 | AID 651702;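 active = inhibition above about 55%, limit read from the data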
MT1-MMP act inh: blocks activation of human MT1-MMP; P50281; HT1080 RFP-PRO-GFP cells, GFP/RFP ratio fluorescence, overnight; percent of plate control window, DMSO zero; GFP/RFP ratio change, % at 20 µM; hit rate 0.061% among 360,000; AID 651647;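 active = GFP/RFP ratio change of at least 30% with cell ATP level not reduced by more than half and red fluorescence within 50% of control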
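Assay system – RFP-PRO-GFP reporter HT1080 cells · Compound dosing – single dose of 20 µM compound, 1% DMSO final · Incubation – overnight compound exposure at 37 °C · Measure – GFP/RFP fluorescence ratio · Benchmarks – DMSO wells and RFP-L50D-GFP cells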
DAGLB inhibitor: blocks human DAGLB lipase activity; Q8NCG7; hit rate 0.059% among 340,000; HEK293T DAGLB membrane lysate, EnzChek fluorogenic substrate; inhibition, % at 5.17 µM; AID 504411; in the data active = inhibition above about 34%;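 also: 0% = enzyme with vehicle and 100% = wells lacking enzyme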
ABCB6 inh MLPCN: inhibitors of human ABC transporter ABCB6; Q9NP58; K562-ABCB6 porphyrin accumulation, flow cytometry, 1 h; stronger effect = lower value; fluorescence ratio to DMSO, % at 10 µM; hit rate 0.19% among 360,000; AID 602162;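 active = fluorescence ratio to DMSO below 75%, the collection mean minus 3 SD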;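 also: signal is porphyrin accumulated inside mitochondria; 100% equals median channel fluorescence of DMSO control wells; lower ratio means ABCB6 inhibition with less porphyrin fluorescence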
FGF22 binding: shifts melting point of recombinant human FGF22 | hit rate 1.5% among 340,000 | recombinant FGF22 thermal shift, SYPRO orange fluorescence; percent of sucrose octasulfate shift, DMSO zero | Q9HCT0 | activity (Tm shift, normalised), % at 9.99 µM;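 active = mean Tm shift, scaled 0 neutral to 100 positive control, at about 1.3% or above, every replicate too, limit read from the data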
Target sequence (Q9HCT0 whole entry, looked up): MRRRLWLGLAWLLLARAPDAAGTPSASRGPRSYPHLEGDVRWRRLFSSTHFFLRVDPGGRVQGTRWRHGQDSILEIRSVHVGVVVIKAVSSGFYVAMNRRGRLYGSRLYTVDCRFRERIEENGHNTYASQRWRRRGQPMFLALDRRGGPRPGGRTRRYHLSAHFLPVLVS
VLA-4 inh: inhibition in a human VLA-4 binding assay; AID 2557; VLA-4 expressing cells, ligand binding flow cytometry; inhibition, % (about 7 µM as worked out from the volumes in the protocol); hit rate 0.2% among 330,000; in the data active = inhibition above about 50%
ABCB6 blocker 1: human ABCB6 transporter inhibition; shares compounds with ABCB6 inh MLPCN; K562-ABCB6 porphyrin accumulation, flow cytometry, 1 h; stronger effect = lower value; ratio response (% of DMSO), % at 10 µM; 700 tested, under 10 active;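 active = repeat-averaged ratio response below 75% of DMSO, the collection mean minus 3 SD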;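 also: median porphyrin fluorescence at 575 nm with 488 nm excitation from mitochondria; lower ratio means less porphyrin signal so ABCB6 inhibition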
MT1-MMP conf: validation of inhibitors of human MT1-MMP activation; shares compounds with MT1-MMP act inh; HT1080 RFP-PRO-GFP cells, GFP and RFP fluorescence ratio, overnight; inhibition, % at 20 µM; hit rate 10% among 200;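 active = inhibition of at least 50% in the primary cell screen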
Granule exo CP1: lytic granule exocytosis inhibition. shares compounds with Exocytosis inh. TALL-104 cells, LAMP-1 externalization, flow cytometry; stimulated with PMA plus thapsigargin. inhibition, % at 10 µM. hit rate 11% among 1,500. AID 651954; in the data active = inhibition above about 60%;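 also: 0% = stimulated vehicle wells and 100% = unstimulated wells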
* hit, by the source's call; i = inactive; . = no result shown. The list is not random: actives were taken first. Their share in the collection is about 2%.

SMILES	Exocytosis inh	MT1-MMP act inh	DAGLB inhibitor	ABCB6 inh MLPCN	FGF22 binding	VLA-4 inh	MT1-MMP conf	others
Cc1ccc(Cn2nnc3c(=O)[nH]c(C4CCN(C(=O)c5cccs5)CC4)nc32)cc1	-3	0	-1	100	.	1	.	ABCB6 blocker 1=98
C[C@H]1CN([C@@H](C)CO)C(=O)CCCn2cc(nn2)CO[C@H]1CN(C)Cc1ccc(-c2ccccc2)cc1	.	.	.	.	0	.	.
O=C(Nc1ccc(F)cc1)c1nc(S(=O)(=O)Cc2ccccc2)ncc1Cl	78*	-1	0	46*	0	24	.	ABCB6 blocker 1=93;Granule exo CP1=65*
CCCNC(=O)Nc1ccc2c(c1)OC[C@H](C)N(Cc1ccncc1)C[C@@H](C)[C@@H](OC)CN(C)C2=O	.	.	.	.	0	.	.
O=C(C[C@@H]1C=C[C@@H](NC(=O)c2ccccc2)[C@@H](CO)O1)NCc1ccncn1	.	.	.	.	0	.	.
COC(=O)C[C@H]1CC[C@H]2[C@@H](COc3ccc(NS(=O)(=O)c4ccccc4F)cc3C(=O)N2C)O1	.	.	.	.	0	.	.
CCN(CC)C(=O)Cn1cnc2sc(C(=O)Nc3cc(OC)c(OC)c(OC)c3)c(C)c2c1=O	-3	1	1	97	.	2	.	ABCB6 blocker 1=102
COc1ccc(-c2nnc(NC(=O)CSc3ccc(Cl)cc3)s2)cc1OC	-3	37*	1	105	.	9	6
COc1ccc(CNC(=O)C[C@H]2C[C@H]3c4cc(NC(=O)CC5CC5)ccc4O[C@H]3[C@@H](CO)O2)cc1	.	.	.	.	0	.	.
O=C1c2ccccc2C(=O)c2c(NCCCN(CCO)CCO)cccc21	4	30*	.	148	0	.	28
CC(C)NC(=O)N(C)C[C@@H]1OCCCC[C@H](C)Oc2ccc(NC(=O)c3ccccc3)cc2C(=O)N([C@H](C)CO)C[C@H]1C	.	.	.	.	0	.	.
O=C(NNc1c2ccccc2nc2ccccc12)c1ccc(Cl)cc1	15	40*	7	94	0	-3	26
O=C1CSC(=S)N1CC1CCCO1 (stereo not given)	-1	35*	-1	102	.	8	1
COc1cccc2c1OC[C@@H](CO)[C@H]2N(C)C(=O)Nc1ccc(Cl)cc1Cl	-3	32*	-1	95	.	-8	13
C[C@H](CO)N1C[C@H](C)[C@H](CN(C)Cc2cccnc2)Oc2cc(C#CCN(C)C)ccc2S1(=O)=O	.	.	.	.	0	.	.
CCn1c(C)c(C2=CCN(S(=O)(=O)c3ccc(C)cc3)CC2)c2ccccc21	-2	31*	-4	149	.	.	5
COc1ccccc1NC(=O)c1ccc(S(=O)(=O)N(C)c2ccccc2OC)cc1	-2	35*	-5	94	0	-2	10
Cc1ccccc1S(=O)(=O)NC(=O)C1(C)CCN1C(=O)C1(c2ccccc2)CC1 (stereo not given)	-3	1	.	102	0	.	.	ABCB6 blocker 1=101
CC1C(=O)N(Cc2cn(CC3CCCCC3)nn2)CCS(=O)(=O)N1Cc1ccc(-c2ccc(Cl)cc2)cc1 (stereo not given)	22	40*	-1	105	.	.	11
CC[n+]1c(/C=C/Nc2ccccc2)sc2ccccc21	-3	38*	2	278	.	-319	41
CC(=O)N1C[C@H]2[C@@H](c3ccccc31)[C@@H](CO)N2S(=O)(=O)c1ccccc1	.	.	.	.	0	.	.
Oc1ccc(N=Nc2cccc(C(F)(F)F)c2)cc1C=Nc1ccc(N2CCOCC2)cc1	42	45*	5	101	.	16	14
COc1ccc(NC(=O)Nc2cccc3c2O[C@H](CN(C)Cc2ccccc2)[C@@H](C)CN([C@H](C)CO)C3=O)cc1	.	.	.	.	0	.	.
O=S(=O)(O)c1cc(Cl)cc(N=Nc2ccc(O)cc2O)c1O	-3	62*	-64	104	.	.	46
Cc1nc2c(C(=O)NCCC(C)C)c[nH]n2c(=O)c1Cc1ccccc1F	-2	1	24	102	.	10	.	ABCB6 blocker 1=100
SMILES	Exocytosis inh	MT1-MMP act inh	DAGLB inhibitor	ABCB6 inh MLPCN	FGF22 binding	VLA-4 inh	MT1-MMP conf	others
COc1ccccc1NC(=O)Nc1cccc(C)n1	-6	-6	2	97	0	-12	.
COc1ccc(Nc2nc(N)c3ccccc3n2)c(OC)c1	-1	39*	1	99	.	-5	27
O=[N+]([O-])c1ccc(CSc2nc3ccccc3[nH]2)cc1	-2	3	2	103	0	36	.
CC(=O)c1cccc(OCC(=O)Nc2cccc(C(=O)Nc3c(C)n(C)n(-c4ccccc4)c3=O)c2)c1	3	-1	2	94	0	-6	.
C[C@H](CO)N1C[C@H](C)[C@@H](CN(C)C(=O)Cc2cccnc2)Oc2ncc(C#Cc3ccccc3F)cc2C1=O	.	.	.	.	0	.	.
O=C(O)c1cc(-c2ccccc2)on1	1	-1	14	99	0	20	.
Cc1cc(C)cc(CC(=O)N2CCC2(C)C(=O)NS(=O)(=O)c2cccc(OC(F)F)c2)c1 (stereo not given)	2	3	.	95	-1	.	.	ABCB6 blocker 1=99
CC(=O)/C=C1\N(C)c2ccc(C)cc2C1(C)C	-2	47*	-4	i	0	-463	27
C[C@H](CO)N1C[C@H](C)[C@@H](CN(C)S(=O)(=O)c2ccccc2)Oc2ccc(NC(=O)CCCCCC(=O)Nc3ccccc3N)cc2CC1=O	.	.	.	.	0	.	.
COc1ccc(NC(=O)Nc2ccc3c(c2)C(=O)N([C@H](C)CO)C[C@@H](C)[C@H](CN(C)C(=O)NC2CCCCC2)O3)cc1	.	.	.	.	0	.	.
Cc1cnc(C(=O)Nc2cccc(-c3nnc4n3CCCCC4)c2)cn1	-1	-2	-5	102	.	-4	.
CCOc1ccccc1N(CC(=O)Nc1cc(OC)ccc1OC)S(=O)(=O)c1ccccc1	-1	0	-5	93	0	2	.
Cc1cccc(C)c1NC(=O)CNC(=O)C1CCCN(C(=O)c2ccc(Cl)cc2)C1 (stereo not given)	3	1	-2	100	0	3	.
O=C(c1cccs1)N1CCC(c2nc3c(nnn3Cc3c(Cl)cccc3Cl)c(=O)[nH]2)CC1	30	-6	1	96	0	0	.	ABCB6 blocker 1=100
C[C@H]1CN([C@@H](C)CO)C(=O)c2cccc(NC(=O)Nc3cccc4ccccc34)c2O[C@H]1CN(C)S(=O)(=O)c1cn(C)cn1	.	.	.	.	0	.	.
Cc1ccc(C(=O)NNc2c3ccccc3nc3ccccc23)cc1	10	37*	28	114	0	8	39
